Assay results pooled from the literature.
Compare with care: the assays were run in different laboratories.

| Compound | tested on | test | test system | conditions | endpoint | value |
| --- | --- | --- | --- | --- | --- | --- |
| Cl.N[C@@H]1CCN(c2cc(C(=O)NCC(=O)O)ccc2NC(=O)c2cc(Br)c(Br)[nH]2)C1 | Klebsiella aerogenes | microbial growth, broth dilution | ATCC13408 |  | MIC | > 32 µg/mL |
| C=CC(=O)NC1CCN(c2ncc3ncnc(Nc4ccc(Oc5ccc6c(c5)ncn6C)c(C)c4)c3n2)CC1 | HCC15 | cell growth or viability |  |  | EC50 | 0.22 µM |
| Cl.O=C(O)CNC(=O)c1ccc(NC(=O)c2cc(Br)c(Br)[nH]2)c(N2CCNCC2)c1 | Klebsiella aerogenes | microbial growth, broth dilution | ATCC13408 |  | MIC | > 32 µg/mL |
| O=C(O)c1cn(C2CC2)c2cc(N3CCNCC3)c(F)cc2c1=O | Klebsiella aerogenes | microbial growth | ATCC35029 |  | MIC | 2 µM |
| Cc1cc(C)c(C#N)c(SCC(=O)c2ccccn2)n1 | Leishmania infantum | parasite growth | mouse Macrophage | intracellular, amastigote | EC50 | 45.5 µM |
| Cc1[nH]c(C(=O)Nc2ccc(C(=O)NCC(=O)O)cc2N2CC[C@H](NC(=O)OC(C)(C)C)C2)c(Cl)c1Cl | Klebsiella aerogenes | microbial growth, broth dilution | ATCC13408 |  | MIC | > 32 µg/mL |
| COc1ccc(C(=O)CSc2nc(C)cc(C)c2C#N)cc1 | Leishmania infantum | parasite growth | mouse Macrophage | intracellular, amastigote | EC50 | 25.2 µM |
| CC(C)(C)OC(=O)N[C@H]1CCN(c2cc(C(=O)NCC(=O)O)ccc2NC(=O)c2cc(Br)c(Br)[nH]2)C1 | Klebsiella aerogenes | microbial growth, broth dilution | ATCC13408 |  | MIC | > 32 µg/mL |
| O=C(O)c1ccccc1Nc1cccc(C(F)(F)F)c1 | U-87 MG | cell growth or viability, SRB |  | 48 h | GI50 | > 30 µM |
| CC(=NNC(=O)COc1ccc2c(C)c(Cc3ccccc3)c(=O)oc2c1C)c1ccc(Br)cc1 | HCT-116 | cell growth or viability, MTT |  | 6.3 µg/mL | viability | 49.9% |
| COc1cccc(C(=O)COc2nc(C)cc(C)c2C#N)c1 | Leishmania infantum | parasite growth | mouse Macrophage | intracellular, amastigote | EC50 | > 64 µM |
| C=CC(=O)c1cccnc1Nc1cc(C(F)(F)F)ccc1OC | U-87 MG | cell growth or viability, SRB |  | 48 h | GI50 | 7.72 µM |
